Legend:
[1] = system: polyamine transporter; assay: Selectivity ratio of IC50 for polyamine transporter deficient CHO-MG cells to IC50 for CHO cells by MTS assay; format: ADME, cell-based, Cricetulus griseus; conditions: chinese hamster, polyamine transporter deficient CHO-MG cells and CHO cells; read-out: Ratio IC50
Method in brief: (§1)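 CHO and polyamine-transport-deficient CHO-MG* cells pretreated 24 h with 1 mM aminoguanidine, then exposed to compound for 48 h at 37 °C. Triplicate. IC50 taken as 50% growth inhibition. PTS selectivity expressed as the CHO-MG*/CHO IC50 ratio.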

[2] = Cytotoxicity against human L3.6PL cells assessed as inhibition of cell growth after 48 hrs incubation by MTS assay in presence of 250 uM aminoguanidine treated 24 hrs prior compound addition; format: functional, cell-based; conditions: for IC50: Homo sapiens, L3.6pl
Method in brief: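 L3.6pl cells pretreated 24 h with 250 μM aminoguanidine, then incubated with compound for 48 h at 37 °C. Triplicate. IC50 is the concentration giving 50% growth inhibition and IC5 the concentration giving 5% inhibition, both versus untreated control.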

[3] = system: CHO-MG; assay: Cytotoxicity against polyamine transporter deficient CHO-MG cells assessed as cell growth after 48 hrs incubation by MTS assay in presence of 1 mM aminoguanidine; format: ADME, cell-based; conditions: Cricetulus griseus; method in brief: as §1
[4] = system: CHO; assay: Cytotoxicity against CHO cells assessed as cell growth after 48 hrs incubation by MTS assay in presence of 1 mM aminoguanidine; format: cell-based; conditions: Cricetulus griseus; method in brief: as §1
[5] = system: L3.6pl; assay: Antimigratory activity against human L3.6PL cells assessed as cell migration inhibition after 48 hrs incubation by wound healing assay in presence of 250 uM aminoguanidine treated 24 hrs prior compound addition; format: functional, cell-based
[6] = Antimigratory activity against human L3.6PL cells assessed as cell migration inhibition at 2 uM after 48 hrs incubation by wound healing assay in presence of 250 uM aminoguanidine treated 24 hrs prior compound addition; format: functional
[7] = Antimigratory activity against human L3.6PL cells assessed as cell migration inhibition at 0.6 uM after 48 hrs incubation by wound healing assay in presence of 250 uM aminoguanidine treated 24 hrs prior compound addition; format: functional
[8] = Antimigratory activity against human L3.6PL cells assessed as cell migration inhibition at 1 uM after 48 hrs incubation by wound healing assay in presence of 250 uM aminoguanidine treated 24 hrs prior compound addition; format: functional

Cl.NCCCCNCCCCNC1CCCCCCCCCCCCCC1
selectivity ratio [1]: 1 | IC5 [2]: 2 µM | IC50 [2]: 2.8 µM | IC50 [3]: 5.18 µM | IC50 [4]: 4.53 µM

Cl.NCCCCNCCCCNCC1CCCCCCCCCCCCCC1
selectivity ratio [1]: 1 | inhibition [5]: Dose-dependent effect | IC5 [2]: 40 µM | IC50 [2]: 48.7 µM | IC50 [3]: 45.5 µM | IC50 [4]: 47.8 µM

Cl.NCCCNCCCNC1CCCCCCCCCCCCCC1
selectivity ratio [1]: 2.1 | inhibition (INH) [6]: 32.9% | IC5 [2]: 2 µM | IC50 [2]: 2.8 µM | IC50 [3]: 5.95 µM | IC50 [4]: 2.84 µM | inhibition (INH) [7]: 19.3%

Cl.NCCCCNCCCCN1CCCCCCCCCCCCCC1
selectivity ratio [1]: 1 | IC5 [2]: 1 µM | IC50 [2]: 1.8 µM | IC50 [3]: 4.67 µM | inhibition (INH) [8]: 29.6% | IC50 [4]: 4.38 µM | inhibition (INH) [7]: 16.7%
